Data taken from ChEMBL document CHEMBL4610116, “Salicylanilide Analog Minimizes Relapse of Clostridioides difficile Infection in Mice” (J Med Chem, 2020).
≈ marks a conversion by molar mass, not a printed value. Calls of active or inactive are those of the source. No cut-off for these calls is given here.

Tests used:
Clostridioides difficile [1] = assay: Antimicrobial activity against Clostridioides difficile CD10463 incubated for 20 to 24 hrs by broth microdilution method; type: functional
Procedure, shortened: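 Broth microdilution in pre-reduced BHIS using two-fold serial dilutions and ~5 × 10⁵ cfu/mL inoculum. Incubated 20–24 h at 37°C, anaerobic (8% H₂, 8% CO₂, 84% N₂). MIC read by the Lambert-Pearson method; duplicates.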

Clostridioides difficile [2] = assay: (§1) Suppression of relapse of Clostridioides difficile 630 infection in cefoperazone-treated C57BL/6J mouse model of recurrent Clostridioides difficile 630 infection assessed as reduction in group-Bacteroidaceae level at 0.4 mg/ml, po for 5 days from day 4 to 9 after infection with spores measured on day day 14; type: functional, organism-based
Procedure, shortened: (§2)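 Infection model: cefoperazone 0.5 mg/ml in drinking water for 5 days, 2-day washout, then 10⁵ strain 630 spores by gavage. Vancomycin 0.4 mg/mL in drinking water, days 4–9. Cecal tissue snips taken at day 14 necropsy; gut bacterial community profiled by 16S rRNA gene sequencing on Illumina MiSeq. n=6 per group.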

Clostridioides difficile [3] = assay: (§3) Suppression of relapse of Clostridioides difficile 630 infection in cefoperazone-treated C57BL/6J mouse model of recurrent Clostridioides difficile 630 infection assessed as reduction in body weight loss at 0.4 mg/ml, po for 5 days from day 4 to 9 after infection with spores and measured on day 3; type: functional, organism-based
Procedure, shortened: (§4)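 Cefoperazone 0.5 mg/ml in drinking water for 5 days, then 2-day washout, in 5-week-old male and female C57BL/6J mice. Oral gavage of 10⁵ C. difficile 630 spores on day 0. Vancomycin 0.4 mg/mL given in drinking water ad libitum on days 4–9. Body weight recorded daily and clinical signs watched for 14 days; n=6 per group.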

Clostridioides difficile [4] = assay: as §1, with “group-Proteobacteria” for “group-Bacteroidaceae”; type: functional, organism-based; procedure, shortened: as §2
Clostridioides difficile [5] = assay: as §3, with “in microbial load (total vegetative cells plus spores)” for “in body weight loss”, “day 7” for “day 3”; type: functional, organism-based
Procedure, shortened: (§5)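 Strain 630 spore challenge (10⁵, gavage) of cefoperazone-treated mice; vancomycin 0.4 mg/mL in drinking water on days 4–9. Feces diluted 1:10 in PBS and settled anaerobically 30 min. Ten-fold dilutions plated on TCCFA, incubated anaerobically at 37°C for 24 h. Result is CFU/g feces of total vegetative cells plus spores from unheated samples. Mixed-effect model with Tukey post test.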

Clostridioides difficile [6] = assay: as §3, with “reduction in microbial load in feces (total vegetative cells plus spores) at 0.4” for “reduction in body weight loss at 0.4”, “day 3 after drug cessation” for “day 3”; type: functional, organism-based; procedure, shortened: as §5
Clostridioides difficile [7] = assay: as §1, with “histopathological summary scores” for “group-Bacteroidaceae level”; type: functional, organism-based
Clostridioides difficile [8] = assay: Suppression of relapse of Clostridioides difficile 630 infection in cefoperazone-treated C57BL/6J mouse model of recurrent Clostridioides difficile 630 infection assessed as reduction in clinical illness at 0.4 mg/ml, po for 5 days from day 4 to 9 after infection with spores measured on day day 14; type: functional, organism-based; procedure, shortened: as §4
Clostridioides difficile [9] = assay: Suppression of relapse of Clostridioides difficile 630 infection in cefoperazone-treated C57BL/6J mouse model of recurrent Clostridioides difficile 630 infection assessed as reduction in weight loss at 0.4 mg/ml, po for 5 days from day 4 to 9 after infection with spores and measured on day 14; type: functional; parameters: scale not given: the % may be the effect or the level left; procedure, shortened: as §4
Clostridioides difficile [10] = assay: as §3, with “day 3 after drug cessation” for “day 3”; type: functional, organism-based; procedure, shortened: as §4

Row | Compound | MIC (Clostridioides difficile [1]) | also measured
1 | O=C(Nc1ccc(Oc2ccc(Cl)cc2)c(Br)c1)c1cc(Cl)cc(Cl)c1O | 0.1 µM (≈ 0.0488 µg/mL) | 
2 | O=C(Nc1ccc(Oc2ccc(Cl)cc2)cc1)c1cc(Cl)cc(Cl)c1O | 1.4 µM (≈ 0.572 µg/mL) | 
3 | COc1cc(Oc2ccc(Cl)cc2)ccc1NC(=O)c1cc(Cl)cc(Cl)c1O | 3.6 µM (≈ 1.58 µg/mL) | 
4 | N#Cc1cc(NC(=O)c2cc(Cl)cc(Cl)c2O)ccc1Oc1ccc(Cl)cc1 | 0.37 µM (≈ 0.16 µg/mL) | 
5 | O=C(Nc1ccc(Oc2ccc(Cl)cc2)c(Cl)c1)c1cc(Cl)cc(Cl)c1O | 0.11 µM (≈ 0.0487 µg/mL) | 
6 | O=C(Nc1ccc(Oc2ccc(Cl)cc2)cc1I)c1cc(Cl)cc(Cl)c1O | 0.17 µM (≈ 0.0909 µg/mL) | 
7 | O=C(Nc1ccc(Oc2ccc(Cl)cc2)c(I)c1)c1cc(Cl)cc(Cl)c1O | 0.6 µM (≈ 0.321 µg/mL) | 
8 | O=C(Nc1cc([N+](=O)[O-])c(Oc2ccc(Cl)cc2)c([N+](=O)[O-])c1)c1cc(Cl)cc(Cl)c1O | > 2 µM | 
9 | CN[C@H](CC(C)C)C(=O)N[C@H]1C(=O)N[C@@H](CC(N)=O)C(=O)N[C@H]2C(=O)N[C@H]3C(=O)N[C@H](C(=O)N[C@H](C(=O)O)c4cc(O)cc(O)c4-c4cc3ccc4O)[C@H](O)c3ccc(c(Cl)c3)Oc3cc2cc(c3O[C@@H]2O[C@H](CO)[C@@H](O)[C@H](O)[C@H]2O[C@H]2C[C@](C)(N)[C@H](O)[C@H](C)O2)Oc2ccc(cc2Cl)[C@H]1O [VANCOMYCIN] | 2.1 µM (≈ 3.04 µg/mL) | Activity (Clostridioides difficile [2]): inactive; Activity (Clostridioides difficile [3]): Active; Activity (Clostridioides difficile [4]): inactive; Activity (Clostridioides difficile [5]): Active; Activity (Clostridioides difficile [6]): inactive; Activity (Clostridioides difficile [7]): inactive; Activity (Clostridioides difficile [8]): inactive; Activity (Clostridioides difficile [9]): 10 - 26%; Activity (Clostridioides difficile [10]): inactive
10 | O=C(Nc1ccc(Oc2ccc(Cl)cc2)cc1Br)c1cc(Cl)cc(Cl)c1O | 0.18 µM (≈ 0.0878 µg/mL) | 
11 | O=C(Nc1ccc(Oc2ccc(Cl)cc2)c(F)c1)c1cc(Cl)cc(Cl)c1O | 0.135 µM (≈ 0.0576 µg/mL) | 
12 | O=C(Nc1cc(I)c(Oc2ccc(Cl)cc2)c(I)c1)c1cc(Cl)cc(Cl)c1O | 0.075 µM (≈ 0.0495 µg/mL) | 
13 | COc1cc(NC(=O)c2cc(Cl)cc(Cl)c2O)ccc1Oc1ccc(Cl)cc1 | 2.6 µM (≈ 1.14 µg/mL) | 
